pKi: −log10 of the molar value.
Columns and labels:
[1] = biological target: T1, Adrenergic receptor alpha-1 (Rattus norvegicus, UniProt P15823+P23944+P43140); test: Binding affinity against rat Alpha-1 adrenergic receptor.; type: protein assay
T1 sequence (P15823 whole entry): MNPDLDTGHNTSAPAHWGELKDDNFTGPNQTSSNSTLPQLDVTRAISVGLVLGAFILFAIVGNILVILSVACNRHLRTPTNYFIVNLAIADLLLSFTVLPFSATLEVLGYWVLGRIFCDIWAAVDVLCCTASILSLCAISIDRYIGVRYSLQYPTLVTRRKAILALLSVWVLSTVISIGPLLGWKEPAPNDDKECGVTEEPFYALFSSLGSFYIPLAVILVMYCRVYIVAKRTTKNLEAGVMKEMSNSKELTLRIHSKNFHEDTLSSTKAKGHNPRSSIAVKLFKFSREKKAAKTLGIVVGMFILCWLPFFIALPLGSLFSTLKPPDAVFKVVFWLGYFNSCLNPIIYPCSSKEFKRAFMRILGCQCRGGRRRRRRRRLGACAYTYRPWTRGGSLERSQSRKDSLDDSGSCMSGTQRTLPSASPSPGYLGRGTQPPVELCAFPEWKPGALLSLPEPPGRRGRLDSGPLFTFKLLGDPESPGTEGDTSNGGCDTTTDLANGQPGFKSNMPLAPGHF
T1 sequence (P23944 whole entry): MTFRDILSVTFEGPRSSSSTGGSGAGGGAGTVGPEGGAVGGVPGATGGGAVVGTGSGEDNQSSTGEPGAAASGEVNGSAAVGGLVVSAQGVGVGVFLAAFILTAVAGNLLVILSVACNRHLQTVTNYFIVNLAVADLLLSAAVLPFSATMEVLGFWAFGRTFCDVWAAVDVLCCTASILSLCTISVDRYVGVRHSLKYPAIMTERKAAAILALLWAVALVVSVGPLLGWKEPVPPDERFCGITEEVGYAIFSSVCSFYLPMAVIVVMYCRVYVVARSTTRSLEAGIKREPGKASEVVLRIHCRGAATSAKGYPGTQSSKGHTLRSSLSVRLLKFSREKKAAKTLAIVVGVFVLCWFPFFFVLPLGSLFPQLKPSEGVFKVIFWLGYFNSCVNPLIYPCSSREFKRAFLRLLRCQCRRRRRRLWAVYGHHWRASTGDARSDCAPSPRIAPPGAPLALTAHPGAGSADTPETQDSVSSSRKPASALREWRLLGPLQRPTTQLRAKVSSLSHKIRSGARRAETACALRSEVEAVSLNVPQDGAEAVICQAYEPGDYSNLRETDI
T1 sequence (P43140 whole entry): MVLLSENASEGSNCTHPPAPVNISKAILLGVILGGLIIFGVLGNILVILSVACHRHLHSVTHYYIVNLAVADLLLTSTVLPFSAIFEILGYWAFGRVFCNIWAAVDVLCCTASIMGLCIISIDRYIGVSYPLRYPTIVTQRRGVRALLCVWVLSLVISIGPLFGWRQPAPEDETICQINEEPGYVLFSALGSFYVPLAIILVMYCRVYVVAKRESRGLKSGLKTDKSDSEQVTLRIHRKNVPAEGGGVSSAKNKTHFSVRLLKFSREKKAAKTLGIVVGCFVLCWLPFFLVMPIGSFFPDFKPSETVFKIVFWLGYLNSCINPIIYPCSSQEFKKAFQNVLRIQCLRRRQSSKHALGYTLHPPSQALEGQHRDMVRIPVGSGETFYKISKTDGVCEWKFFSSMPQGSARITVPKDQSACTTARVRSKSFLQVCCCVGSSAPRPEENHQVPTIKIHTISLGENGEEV

Rattus norvegicus [2] = organism: Rattus norvegicus; test: The percent loss of escape responding was determined for the estimated effective dose 50 values for CAR block; type: functional
[3] = biological target: T2, 5-hydroxytryptamine receptor 1A (Rattus norvegicus, UniProt P19327)
T2 sequence (P19327 whole entry): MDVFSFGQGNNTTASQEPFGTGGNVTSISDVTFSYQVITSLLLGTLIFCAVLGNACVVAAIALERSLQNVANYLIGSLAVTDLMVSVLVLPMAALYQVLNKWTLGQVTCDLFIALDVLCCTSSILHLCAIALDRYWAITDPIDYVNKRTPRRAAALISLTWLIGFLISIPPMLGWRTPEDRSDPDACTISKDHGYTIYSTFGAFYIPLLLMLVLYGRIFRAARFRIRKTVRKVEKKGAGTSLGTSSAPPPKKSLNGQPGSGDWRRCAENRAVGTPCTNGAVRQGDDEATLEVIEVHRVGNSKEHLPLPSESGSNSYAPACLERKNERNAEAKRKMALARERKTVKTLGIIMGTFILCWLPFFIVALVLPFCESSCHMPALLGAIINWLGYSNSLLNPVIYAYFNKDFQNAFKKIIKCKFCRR

[4] = biological target: Serotonin 2 (5-HT2) receptor (Rattus norvegicus, UniProt P30994+P08909+P14842); test: Binding affinity at rat 5-hydroxytryptamine 2 receptor by [3H]ketanserin displacement.; type: protein assay
[5] = biological target: T3, Serotonin 1 (5-HT1) receptor (Rattus norvegicus, UniProt P28564+P30940+P19327+P28565); test: Inhibition of [3H]5-HT radioligand binding against 5-hydroxytryptamine 1 receptor; type: protein assay
D(1A) dopamine receptor = D(1A) dopamine receptor (Rattus norvegicus, UniProt P18901); test: Binding affinity at rat Dopamine receptor D1 by [3H]SCH-23390 displacement.
Procedure, shortened: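 Rat striatal tissue suspended in 20 mM NaHepes without sucrose, at 250 volumes of the tissue weight. Labelled with [3H]SCH-23390 added as a 3 nM solution. Nonspecific binding set with unlabelled SCH-23390 added as a 30 μM solution. Incubated 20 min. Run in duplicate, with one to five concentration–response curves per compound.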

[6] = biological target: 5-hydroxytryptamine receptor 1B (Rattus norvegicus, UniProt P28564); test: Binding affinity at rat 5-hydroxytryptamine 1B receptor by [3H]5-HT displacement.
D(2) dopamine receptor = D(2) dopamine receptor (Rattus norvegicus, UniProt P61169); test: Binding affinity against rat Dopamine receptor D2.
Rattus norvegicus [7] = test: Effective dose in blocking conditioned avoidance responding (CAR) in the rat when administered intraperitoneally; type: functional; conditions: ip
Procedure, shortened: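 Rats trained on a discrete-trial single-lever conditioned avoidance task, dosed ip and tested at the time of peak effect. Each dose was given to 6–12 rats. CAR reduction and loss of escape responding were recorded.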

[8] = biological target: T3, Serotonin 1 (5-HT1) receptor; test: Binding affinity determined in radioreceptor binding assay by using [3H]5-HT radioligand against 5-hydroxytryptamine 1 receptor; type: protein assay

Chain of 5-hydroxytryptamine receptor 1B (P28564 whole entry): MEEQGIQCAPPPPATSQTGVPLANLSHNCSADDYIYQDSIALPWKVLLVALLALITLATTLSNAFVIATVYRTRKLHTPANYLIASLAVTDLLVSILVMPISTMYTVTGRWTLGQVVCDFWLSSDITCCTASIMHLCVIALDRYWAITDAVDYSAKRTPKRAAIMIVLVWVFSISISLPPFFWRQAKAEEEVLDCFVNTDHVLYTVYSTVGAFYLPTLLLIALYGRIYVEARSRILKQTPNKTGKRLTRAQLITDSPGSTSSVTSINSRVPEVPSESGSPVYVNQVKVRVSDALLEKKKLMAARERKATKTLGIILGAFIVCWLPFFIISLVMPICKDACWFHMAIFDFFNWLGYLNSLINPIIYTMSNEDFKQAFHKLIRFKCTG
Chain of D(1A) dopamine receptor (P18901 whole entry): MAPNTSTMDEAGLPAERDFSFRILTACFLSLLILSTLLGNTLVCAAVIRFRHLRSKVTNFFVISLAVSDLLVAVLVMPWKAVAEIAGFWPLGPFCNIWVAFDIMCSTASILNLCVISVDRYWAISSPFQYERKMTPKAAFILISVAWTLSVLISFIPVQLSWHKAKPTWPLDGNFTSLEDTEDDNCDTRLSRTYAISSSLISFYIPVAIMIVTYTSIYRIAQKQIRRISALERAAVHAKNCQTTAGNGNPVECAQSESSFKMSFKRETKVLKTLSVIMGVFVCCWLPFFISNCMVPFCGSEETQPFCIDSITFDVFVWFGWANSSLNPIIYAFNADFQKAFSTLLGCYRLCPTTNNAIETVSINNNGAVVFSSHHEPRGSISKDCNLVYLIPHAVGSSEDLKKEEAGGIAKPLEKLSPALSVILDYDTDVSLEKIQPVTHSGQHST
Chain of D(2) dopamine receptor (P61169 whole entry): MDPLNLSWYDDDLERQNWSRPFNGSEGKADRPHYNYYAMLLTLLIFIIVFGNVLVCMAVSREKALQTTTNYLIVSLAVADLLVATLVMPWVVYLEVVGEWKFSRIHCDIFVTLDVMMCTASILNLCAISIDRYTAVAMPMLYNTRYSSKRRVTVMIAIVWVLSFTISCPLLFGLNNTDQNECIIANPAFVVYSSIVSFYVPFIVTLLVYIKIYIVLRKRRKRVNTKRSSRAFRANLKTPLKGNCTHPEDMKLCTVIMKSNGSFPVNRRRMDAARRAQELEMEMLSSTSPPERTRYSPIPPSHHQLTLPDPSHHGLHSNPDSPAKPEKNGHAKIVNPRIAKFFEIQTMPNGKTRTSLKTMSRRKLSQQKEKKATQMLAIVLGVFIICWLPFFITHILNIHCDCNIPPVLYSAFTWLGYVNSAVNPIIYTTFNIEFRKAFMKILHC

SMILES: O=[N+]([O-])c1cccc(N2CCNCC2)c1
- Ki [1]: > 1 µM
- Loss (Rattus norvegicus [2]): 4.3%
- pKi [3]: ~6.49
- Ki [4]: 0.419 µM
- Ki [5]: 0.25 µM
- pKi (D(1A) dopamine receptor): < 6.00
- pKi [6]: 7.47
- pKi (D(2) dopamine receptor): < 6.00
- ED50 (Rattus norvegicus [7]): 5.6 mg/kg

SMILES: Fc1cccc(N2CCNCC2)c1
- Ki [1]: 0.67 µM
- pKi [3]: 6.94
- Ki [4]: > 1 µM
- Ki [5]: 0.0865 µM
- pKi (D(1A) dopamine receptor): < 6.00
- pKi [6]: 7.51
- pKi (D(2) dopamine receptor): < 6.00
- ED50 (Rattus norvegicus [7]): 3.2 mg/kg

SMILES: CCOc1ccccc1N1CCNCC1
- Ki [1]: 0.07 µM
- Loss (Rattus norvegicus [2]): ~1%
- pKi [3]: 8.04
- Ki [4]: 0.774 µM
- Ki [5]: 0.0426 µM
- pKi (D(1A) dopamine receptor): < 6.00
- pKi [6]: 7.86
- pKi (D(2) dopamine receptor): 6.84
- ED50 (Rattus norvegicus [7]): 3.4 mg/kg

SMILES: N#Cc1ccccc1N1CCNCC1
- Ki [1]: 0.214 µM
- Loss (Rattus norvegicus [2]): 4.3%
- pKi [3]: 7.59
- Ki [4]: > 1 µM
- Ki [5]: 0.0261 µM
- pKi (D(1A) dopamine receptor): < 6.00
- pKi [6]: 7.66
- pKi (D(2) dopamine receptor): < 6.00
- ED50 (Rattus norvegicus [7]): 5.7 mg/kg

SMILES: Fc1ccccc1N1CCNCC1
- Ki [1]: 0.373 µM
- Loss (Rattus norvegicus [2]): 1.6%
- pKi [3]: 7.37
- Ki [4]: > 1 µM
- Ki [5]: 0.0579 µM
- pKi (D(1A) dopamine receptor): < 6.00
- pKi [6]: 7.54
- pKi (D(2) dopamine receptor): < 6.00
- ED50 (Rattus norvegicus [7]): 5.1 mg/kg

SMILES: CCCCOc1ccccc1N1CCNCC1
- Ki [1]: 0.139 µM
- Loss (Rattus norvegicus [2]): 0.2%
- pKi [3]: 7.95
- Ki [4]: 0.277 µM
- Ki [5]: 0.0193 µM
- pKi (D(1A) dopamine receptor): < 6.00
- pKi [6]: 8.40
- pKi (D(2) dopamine receptor): 6.61
- ED50 (Rattus norvegicus [7]): 11.2 mg/kg

SMILES: COc1ccccc1N1CCNCC1
- Ki [1]: 0.51 µM
- Loss (Rattus norvegicus [2]): 1.8%
- pKi [3]: 8.02
- Ki [4]: > 1 µM
- Ki [5]: 0.029 µM
- pKi (D(1A) dopamine receptor): < 6.00
- pKi [6]: 7.76
- ED50 (Rattus norvegicus [7]): 5.6 mg/kg

SMILES: CC(C)Oc1ccccc1N1CCNCC1
- Ki [1]: 0.084 µM
- Loss (Rattus norvegicus [2]): 0.4%
- pKi [3]: 8.12
- Ki [4]: 0.235 µM
- Ki [5]: 0.019 µM
- pKi (D(1A) dopamine receptor): < 6.00
- pKi [6]: 8.16
- pKi (D(2) dopamine receptor): 7.19
- ED50 (Rattus norvegicus [7]): 4.8 mg/kg

SMILES: CCCc1ccccc1N1CCNCC1
- Ki [1]: 0.117 µM
- pKi [3]: 7.71
- Ki [4]: 0.232 µM
- pKi (D(1A) dopamine receptor): < 6.00
- pKi [6]: 7.80
- Ki [8]: 0.0349 µM
- pKi (D(2) dopamine receptor): 6.42
- ED50 (Rattus norvegicus [7]): > 15 mg/kg

SMILES: CCCCc1ccccc1N1CCNCC1
- Ki [1]: 0.0318 µM
- pKi [3]: 7.72
- Ki [4]: 0.204 µM
- pKi (D(1A) dopamine receptor): < 6.00
- pKi [6]: 8.08
- Ki [8]: 0.0648 µM
- pKi (D(2) dopamine receptor): 6.08
- ED50 (Rattus norvegicus [7]): > 15 mg/kg

SMILES: CCCN(CCC)C1CCc2cccc(O)c2C1 (centres undefined) [8-OH-DPAT]
- ED50 (Rattus norvegicus [7]): 0.5 mg/kg

SMILES: CN1[C@@H]2CC[C@H]1C[C@@H](OC(=O)C(CO)c1ccccc1)C2 (some centres undefined) [ATROPINE]
- ED50 (Rattus norvegicus [7]): 3 mg/kg

SMILES: Clc1cccc(N2CCNCC2)c1 [CHLOROPHENYLPIPERAZINE]
- Ki [1]: 0.236 µM
- Loss (Rattus norvegicus [2]): 1.5%
- pKi [3]: 7.64
- Ki [4]: 0.04 µM
- Ki [5]: 0.025 µM
- pKi (D(1A) dopamine receptor): < 6.00
- pKi [6]: 8.36
- pKi (D(2) dopamine receptor): < 6.00
- ED50 (Rattus norvegicus [7]): 2.4 mg/kg

SMILES: CN(C)CCCN1c2ccccc2Sc2ccc(Cl)cc21 [CHLORPROMAZINE]
- Loss (Rattus norvegicus [2]): 0.2%
- ED50 (Rattus norvegicus [7]): 1.8 mg/kg

SMILES: CN1CCN(C2=Nc3cc(Cl)ccc3Nc3ccccc32)CC1 [CLOZAPINE]
- Loss (Rattus norvegicus [2]): 12.6%

SMILES: COC(=O)[C@H]1[C@@H](OC(=O)c2ccccc2)C[C@@H]2CC[C@H]1N2C [COCAINE]
- ED50 (Rattus norvegicus [7]): 10 mg/kg

SMILES: CNCCCN1c2ccccc2CCc2ccccc21 [DESIPRAMINE]
- ED50 (Rattus norvegicus [7]): 20 mg/kg

SMILES: CN1C(=O)CN=C(c2ccccc2)c2cc(Cl)ccc21 [DIAZEPAM]
- ED50 (Rattus norvegicus [7]): 10 mg/kg

SMILES: O=C(CCCN1CCC(O)(c2ccc(Cl)cc2)CC1)c1ccc(F)cc1 [HALOPERIDOL]
- Loss (Rattus norvegicus [2]): 1.7%

SMILES: CCN(CC)C(=O)[C@@H]1C=C2c3cccc4[nH]cc(c34)C[C@H]2N(C)C1 [LYSERGIDE]
- ED50 (Rattus norvegicus [7]): 0.32 mg/kg

SMILES: c1ccc(C2(N3CCCCC3)CCCCC2)cc1 [PHENCYCLIDINE]
- ED50 (Rattus norvegicus [7]): 1 mg/kg

SMILES: c1ccc(N2CCNCC2)cc1 [PHENYLPIPERAZINE]
- Ki [1]: 0.794 µM
- Loss (Rattus norvegicus [2]): 6%
- pKi [3]: 6.83
- Ki [4]: 0.668 µM
- Ki [5]: 0.149 µM
- pKi (D(1A) dopamine receptor): < 6.00
- pKi [6]: 7.20
- pKi (D(2) dopamine receptor): < 6.00
- ED50 (Rattus norvegicus [7]): 2.7 mg/kg

SMILES: CSc1ccc2c(c1)N(CCC1CCCCN1C)c1ccccc1S2 (centres undefined) [THIORIDAZINE]
- Loss (Rattus norvegicus [2]): 7.3%
- ED50 (Rattus norvegicus [7]): 9.7 mg/kg

SMILES: CN1CCN(CCCN2c3ccccc3Sc3ccc(C(F)(F)F)cc32)CC1 [TRIFLUOPERAZINE]
- Loss (Rattus norvegicus [2]): 1.2%
- ED50 (Rattus norvegicus [7]): 0.52 mg/kg

Reference: ChEMBL document CHEMBL1124459, “Activity of aromatic substituted phenylpiperazines lacking affinity for dopamine binding sites in a preclinical test of antipsychotic efficacy” (J Med Chem, 1989)
